Compound activity: PubChem, several laboratories
aDG glyco up = increases alpha dystroglycan glycosylation; Pro5-aDG cells, alpha-DG glycosylation AlphaScreen (IIH6); 0% Pro5, 100% B10-LARGE cell signal; activation, % at 10 µM; 360,000 compounds, 0.22% hits; AID 624168;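 active = activation of at least 8% versus controls, or a plate z-score of at least 8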;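 note: Pro5 are CHO cells carrying HIG-tagged alpha-DG that lacks glycosylation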
CHOP inhibitor = blocks CHOP induction under ER stress; CHO-K1 CHOP-promoter luciferase, tunicamycin-induced, 15-18 h; inhibition, % at 10 µM; 220,000 compounds, 3.8% hits;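 active = compounds that reduced the stress-induced luciferase reporter signal by more than about 70% of percent inhibition, limit read from the data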;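 note: 0% = tunicamycin plus vehicle and 100% = wells without tunicamycin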
MPTP block = permeability transition pore inhibition; isolated mouse mitochondria, Ca2+ swelling absorbance, 30 min; inhibition, % at 10 µM; 360,000 compounds, 1.4% hits; AID 602449;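 active = inhibition of 50% or more, scaled per plate between neutral and stimulator controls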;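 note: 0% = DMSO wells given calcium and 100% = 1 mM EGTA wells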
XBP1 UPR activ = adaptive UPR (XBP1) activation | CHO-XBP1 luciferase reporter, IRE1-XBP1 UPR activation, luminescence; percent of tunicamycin response, DMSO as zero | activation, % at 20 µM | 330,000 compounds, 0.33% hits | AID 463104;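 active = versus positive control, 20 µM dose yields 30% or more activation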;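 note: 100% = tunicamycin at 10 µg/mL and 0% = DMSO only wells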
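Material: IRE1-XBP1 luciferase reporter CHO line / Quantity: one thousand reporter cells per well / Buffer or medium: F12 with 10% serum / Compound: 20 µM single concentration, DMSO 1% / Times: 6 h treatment, 37 °C / Detection: Steady-Glo luciferase glow luminescence, 10 min after reagent addition / Benchmarks: tunicamycin high, DMSO low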
GRIN3A LBD mod = modulators (binders) of human NR3A ligand-binding domain; NR3A LBD differential scanning fluorimetry, Tm shift; 0% = protein alone, 100% = glycine-bound protein; Tm shift relative to glycine control, % at 25 µM; 340,000 compounds, 2.5% hits;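 active = melting temperature shift of at least 10% of the positive control shift, at one fixed dose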
CHOP UPR activ = activators of apoptotic arm of unfolded protein response (CHOP) | CHO-CHOP luciferase reporter, UPR activation, luminescence; percent of tunicamycin response over DMSO baseline | activation, % at 10 µM | 330,000 compounds, 0.34% hits | AID 449763;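 active = at 10 µM dose, activation of 40% or more, normalized to positive control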;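 note: 100% = tunicamycin at 10 µg/mL and 0% = DMSO alone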
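Evaluation: % reporter activation, DMSO baseline versus tunicamycin full activation; System: CHO-CHOP luciferase reporter cell line; Input: 500 cells/well; Incubation: 6 h compound treatment, 37 °C; Measured by: Steady-Glo luciferase luminescence; Dosing: one dose, 10 µM in 0.5% DMSO; Buffer or medium: F12 medium, 10% FBS; Benchmarks: positive tunicamycin 10 µg/mL, negative DMSO alone.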
MPTP counter = mitochondrial membrane potential, counter-screen | 5,000 compounds, 78% hits | inhibition, % at 10 µM | isolated mitochondria, Rhodamine 123 fluorescence | shares compounds with MPTP block; in the data active = inhibition above about 22%;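 note: 0% = DMSO vehicle and 100% = positive control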
The depositor's hits bear a star; nt = not tested or not shown. An excerpt weighted towards active compounds, which were near 5.6% of everything screened.

SMILES | aDG glyco up | CHOP inhibitor | MPTP block | XBP1 UPR activ | GRIN3A LBD mod | CHOP UPR activ | MPTP counter
Cc1cc(C(F)(F)F)c(C#N)c(SCC(=O)Nc2nc3ccccc3s2)n1 | 0.2 | 65.8 | 63.2* | -0.9 | 12.2* | 4.6 | 74.0*
N#C/C(=C\c1ccc(-c2ccc([N+](=O)[O-])cc2)o1)C(=O)Nc1nc(-c2cccs2)cs1 | 0.1 | 47.1 | 7.6 | 7.8 | -1.4 | 2.4 | nt
NNc1nc2ccc(F)cc2s1 | -0.1 | 6.0 | 3.5 | -0.7 | 0.8 | 0.9 | nt
CCOC(=O)c1ccc(NC(=S)Nc2ccccc2)cc1 | 0.2 | 3.7 | 87.8* | -1.3 | -10.9 | 4.0 | 95.4*
Cc1cc(C)c(C(=O)COC(=O)c2cc([N+](=O)[O-])ccc2NCCO)cc1C | 0.7 | 21.6 | -3.7 | -1.4 | 1.5 | -1.4 | nt
FC(F)(F)c1cccc(NC(=S)NCc2ccc(Cl)cc2)c1 | 4.9 | 94.6* | 78.4* | -0.8 | 20.2* | -0.7 | 88.4*
COc1ccc(S(=O)(=O)N2CCC(C(=O)NN3CCCCC3)CC2)cc1 | 0.4 | nt | -0.3 | nt | nt | nt | nt
CCOC(=O)COc1ccc(S(=O)(=O)NCc2ccncc2)cc1 | 1.3 | 57.8 | 88.5* | -3.6 | 0.3 | 4.4 | 85.6*
CN(Cc1ccc(OC(F)F)cc1)C(=O)c1cccc(S(=O)(=O)N2CCN(Cc3ccccc3)CC2)c1 | 3.2 | nt | 58.2* | nt | -0.9 | nt | 99.3*
COc1ccc(N(CC(=O)N/N=C/c2ccc(OC)cc2OC)S(=O)(=O)c2ccccc2)cc1 | 0.2 | nt | 0.6 | -3.3 | 0.6 | 4.3 | nt
COc1ccc(-c2csc3ncnc(N4CCN(c5cccc(OC)c5)CC4)c23)cc1 | 0.0 | nt | -0.1 | -4.0 | 0.1 | 2.8 | nt
C=CCn1c(Cc2ccccc2)n[nH]c1=S | -0.1 | -3.8 | 0.5 | -0.9 | -1.8 | 1.1 | nt
CCOc1ccc(CN2CCC(C(=O)Nc3cccc(-c4ccn[nH]4)c3)CC2)cc1Cl | 0.1 | nt | -0.7 | -4.9 | 1.2 | 4.5 | nt
Cc1ccc(CNC(=S)Nc2ccc(C)c([N+](=O)[O-])c2)cc1 | 0.1 | 49.0 | 102.5* | -0.5 | 10.6* | 1.4 | 97.5*
Clc1ccc(N2CCN(/N=C/c3ccncc3)CC2)cc1 | 1.3 | 33.4 | 60.7* | 0.5 | 0.0 | 7.5 | 50.0*
CC(=O)c1ccc(OCCCC(=O)NCCc2ccc(C(F)(F)F)cc2)cc1 | 0.2 | nt | 0.0 | -8.0 | -5.8 | -0.9 | nt
CCc1nn(CC(=O)NCCCN(C)Cc2ccccc2)c(=O)c2cc3sc(C)cc3n12 | 0.3 | nt | -1.5 | -1.9 | -2.2 | -0.4 | nt
O=[N+]([O-])c1ccc(C=CC=Cc2ccccc2)cc1 | -0.2 | nt | 2.8 | nt | nt | nt | nt
O=C(O)c1ccc(-c2nc(-c3ccccc3)c(-c3ccccc3)[nH]2)cc1 | 0.2 | 26.9 | 36.1 | -2.3 | -13.4 | 1.5 | nt
CCOc1ccc2[nH]c3c(NCCC(C)C)ncnc3c2c1 | 0.7 | nt | 78.0* | 5.3 | -4.7 | 1.5 | 67.1*
COc1ccc(/C=C2/SC(=S)N(c3ccc(S(=O)(=O)Nc4nccs4)cc3)C2=O)cc1 | 0.2 | 46.5 | 89.2* | -6.2 | 6.9 | 1.7 | 64.3*
O=C(Nc1cccnc1)Nc1ccc(Br)cc1Cl | 0.5 | 33.7 | 57.6* | 1.8 | -6.8 | 3.7 | 80.4*
Cc1cc(C)cc(OCCn2nnc3ccccc32)c1 | 0.3 | nt | -0.2 | -4.4 | 0.3 | 4.3 | nt
CCOC(=O)c1cn[nH]c1NC(=S)Nc1ccc(Cl)cc1 | 0.1 | -8.3 | 66.1* | -4.0 | 3.5 | 0.8 | 64.7*
CC(=O)c1c(C)[nH]c(C(=O)OCC(=O)Nc2cccc(S(=O)(=O)N3CCCC3)c2)c1C | 0.8 | 38.5 | 61.9* | 0.3 | -23.8 | 3.8 | 61.1*
CS(=O)(=O)c1ccc2nc(NC(=O)c3cc(-c4ccccc4)nn3-c3ccccc3)sc2c1 | -0.1 | 7.4 | 2.4 | -0.3 | 1.8 | 3.1 | nt
COc1ccc(C(=O)COC(=O)c2ccccc2NS(=O)(=O)c2ccc(O)c([N+](=O)[O-])c2)cc1 | 0.2 | -7.7 | 70.7* | -1.4 | 6.2 | 1.5 | 51.0*
